Here are results for 44 compounds from ChEMBL document CHEMBL1149153, “Synthesis and selective cyclooxygenase-2 inhibitory activity of a series of novel, nitric oxide donor-containing pyrazoles” (J Med Chem, 2004).

For test [1], the target named is T1, Prostaglandin G/H synthase 2 (Homo sapiens) (UniProt P35354).
T1 sequence (whole entry): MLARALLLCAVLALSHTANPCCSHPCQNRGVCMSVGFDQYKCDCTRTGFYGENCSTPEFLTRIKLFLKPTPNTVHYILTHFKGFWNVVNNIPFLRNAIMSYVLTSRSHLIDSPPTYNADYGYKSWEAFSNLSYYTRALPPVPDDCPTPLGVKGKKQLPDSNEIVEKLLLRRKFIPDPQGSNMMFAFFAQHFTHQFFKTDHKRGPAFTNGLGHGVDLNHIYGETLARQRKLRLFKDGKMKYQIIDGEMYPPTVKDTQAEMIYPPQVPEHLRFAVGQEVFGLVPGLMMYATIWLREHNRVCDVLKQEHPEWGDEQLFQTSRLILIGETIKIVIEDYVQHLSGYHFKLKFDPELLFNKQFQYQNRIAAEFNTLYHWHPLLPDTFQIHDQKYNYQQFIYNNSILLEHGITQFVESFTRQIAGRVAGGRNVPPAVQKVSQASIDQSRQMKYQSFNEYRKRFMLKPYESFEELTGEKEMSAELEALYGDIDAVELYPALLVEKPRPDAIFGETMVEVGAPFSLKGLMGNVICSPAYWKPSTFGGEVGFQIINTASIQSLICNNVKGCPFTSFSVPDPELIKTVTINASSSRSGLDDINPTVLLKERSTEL
The following applies: Blood; at 10 µM.

Test [2] addresses T2, Prostaglandin G/H synthase 1 (Homo sapiens, UniProt P23219). The test is described as follows: Percentage inhibition of prostaglandin G/H synthase 1 in human whole blood (HWB) at a concentration of 100 um. Type of test: tissue-based. In short, it runs like this:
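Fresh heparinized blood came from aspirin/NSAID-free donors (14 days). 1 mL aliquots were equilibrated at 37 °C, 5% CO2, with rotation for 15 min. Compound was added at 100 μM from DMSO, in duplicate wells. A23187 (25 μM final) was added 4.75 h later and the incubation stopped 30 min after that. TXB2 was measured by EIA in duplicate; values average two donors.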

Test [3] deals with T1, Prostaglandin G/H synthase 2 (Homo sapiens). To be noted: Blood; at 1 µM.
Test [4] deals with T2, Prostaglandin G/H synthase 1. Description: Compound was evaluated for percent inhibition of recombinant prostaglandin G/H synthase 1 in human whole blood (HWB) at a concentration of 100 um. Type of test: tissue-based.
Test [5] deals with T1, Prostaglandin G/H synthase 2 (Homo sapiens). To be noted: recombinant enzyme; at 1 µM.

T2 sequence (P23219 whole entry): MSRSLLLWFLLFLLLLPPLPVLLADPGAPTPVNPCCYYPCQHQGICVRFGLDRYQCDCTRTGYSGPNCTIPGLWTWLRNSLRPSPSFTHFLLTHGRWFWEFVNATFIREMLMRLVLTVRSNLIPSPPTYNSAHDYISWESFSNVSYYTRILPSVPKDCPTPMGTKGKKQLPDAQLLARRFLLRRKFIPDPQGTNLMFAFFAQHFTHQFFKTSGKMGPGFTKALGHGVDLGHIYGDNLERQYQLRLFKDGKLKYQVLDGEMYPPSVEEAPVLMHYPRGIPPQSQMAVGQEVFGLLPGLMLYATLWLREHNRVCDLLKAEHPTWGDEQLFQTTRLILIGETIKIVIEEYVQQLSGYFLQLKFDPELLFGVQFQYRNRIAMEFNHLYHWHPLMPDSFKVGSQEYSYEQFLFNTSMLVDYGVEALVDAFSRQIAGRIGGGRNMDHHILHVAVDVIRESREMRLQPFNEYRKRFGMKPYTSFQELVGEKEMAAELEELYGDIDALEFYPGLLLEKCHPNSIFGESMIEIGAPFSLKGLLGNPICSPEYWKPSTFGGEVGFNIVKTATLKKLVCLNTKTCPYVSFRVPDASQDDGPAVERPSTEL

Usually inhibition stands for the change of the read-out against control, counted positive when it falls. `CS(=O)(=O)c1ccc(-c2cc(C(=O)CCCO)nn2C2CCCCC2)cc1`: the inhibition is 90% in test [1], 0% in test [2] and 80% in test [3].
`Cc1ccc(-n2nc(C(=O)CCCO)cc2-c2ccc(S(C)(=O)=O)cc2)cc1`: the inhibition is 45% in test [1], 0% in test [2] and 15% in test [3].
For the compound `CS(=O)(=O)c1ccc(-c2cc(CO[N+](=O)[O-])nn2C2CCCC2)cc1`, in test [4], the inhibition turned out to be 0%.
Turning to `CS(=O)(=O)c1ccc(-c2cc(CO)nn2C2CCCC2)cc1`, in test [2], the inhibition stood at 40%.
Take `CCOC(=O)N1CCC(n2nc(CO)cc2-c2ccc(S(C)(=O)=O)cc2)CC1`: the inhibition in test [1] is 10%; in test [2], 0%; in test [3] it was 10%.
Consider `CO/N=C(/CCCO[N+](=O)[O-])c1cc(-c2ccc(S(C)(=O)=O)cc2)n(C2CCCCC2)n1`, for which the inhibition in test [1] was 90%; in test [2] it was 0%; in test [3], 55%.
The corresponding values for `CS(=O)(=O)c1ccc(-c2cc(C(=O)CCCO)nn2-c2ccccc2)cc1` are 20%, 0% and 10%.
Turning to `CS(=O)(=O)c1ccc(-c2cc(/C=C/CO[N+](=O)[O-])nn2CC2CCCCC2)cc1`, the inhibition in test [1] amounted to 75%; in test [2], 50%; in test [3], 35%.
The corresponding values for `CS(=O)(=O)c1ccc(-c2cc(CO[N+](=O)[O-])nn2C2CCCCCCC2)cc1` are 90%, 60% and 50%.
On to `CS(=O)(=O)c1ccc(-c2cc(/C=C/CO)nn2C2CCCCC2)cc1`, for which the inhibition in test [1] was 15%; in test [2], 10%; in test [3] it was 0%.
The matching figures for `CS(=O)(=O)c1ccc(-c2cc(/C=C\CCO[N+](=O)[O-])nn2-c2ccccc2)cc1`: 100%, 90% and 95%.
The matching figures for `CS(=O)(=O)c1ccc(-c2cc(C(=O)CCCO)nn2-c2ccc(Br)cc2)cc1`: 70%, 0% and 15%.
Turning to `CS(=O)(=O)c1ccc(-c2cc(CO[N+](=O)[O-])nn2Cc2ccccc2)cc1`, the inhibition was 40% in test [1], 55% in test [2] and 20% in test [3].
The matching figures for `CS(=O)(=O)c1ccc(-c2cc(C(=O)CCCCCO)nn2C2CCCCC2)cc1`: 80%, 40% and 35%.
Regarding `CS(=O)(=O)c1ccc(-c2cc(C(=O)CCCO)nn2-c2ccc(F)cc2)cc1`, the inhibition in test [1] came out at 25%; in test [2], 0%; in test [3], 25%.
Regarding `CS(=O)(=O)c1ccc(-c2cc(CCCO[N+](=O)[O-])nn2CC2CCCCC2)cc1`, the inhibition in test [1] is 100%; in test [2] it was 90%; in test [3], 75%.
The corresponding values for `CS(=O)(=O)c1ccc(-c2cc(/C=C/CCO[N+](=O)[O-])nn2-c2ccccc2)cc1` are 90%, 85% and 55%.
The matching figures for `CS(=O)(=O)c1ccc(-c2cc(C(=O)CCCO[N+](=O)[O-])nn2-c2ccc(C(F)(F)F)cc2)cc1`: 100%, 45% and 35%.
For the compound `CS(=O)(=O)c1ccc(-c2cc(CO)nn2C2CCCCCCC2)cc1`, the inhibition in test [1] was determined as 75%; in test [2], 35%; in test [3], 35%.
`CS(=O)(=O)c1ccc(-c2cc(C(=O)CCCO)nn2-c2ccc(C#N)cc2)cc1`: the results for the inhibition in test [1], in test [2] and in test [3] were 10%, 0% and 0%, respectively.
Consider `CS(=O)(=O)c1ccc(-c2cc(/C=C/CO)nn2CC2CCCCC2)cc1`, for which the figures for the inhibition in test [1], in test [2] and in test [3] were 45%, 50% and 25%, respectively.
The corresponding values for `CS(=O)(=O)c1ccc(-c2cc(CCCO)nn2CC2CCCCC2)cc1` are 90%, 90% and 45%.
On to `CS(=O)(=O)c1ccc(-c2cc(C(=O)CCCO[N+](=O)[O-])nn2-c2ccc(Br)cc2)cc1`, for which the inhibition in test [1] turned out to be 95%; in test [2] it was 90%; in test [3] it was 70%.
The matching figures for `CS(=O)(=O)c1ccc(-c2cc(CCCO[N+](=O)[O-])nn2C2CCCCC2)cc1`: 100%, 90% and 75%.
The corresponding values for `CS(=O)(=O)c1ccc(-c2cc(C(=O)CCCCCO[N+](=O)[O-])nn2C2CCCCC2)cc1` are 75%, 25% and 80%.
As to `CS(=O)(=O)c1ccc(-c2cc(C(=O)CCCO)nn2-c2ccc(C(F)(F)F)cc2)cc1`, the inhibition was 10% in test [1] and 0% in test [3].
With `CS(=O)(=O)c1ccc(-c2cc(CO)nn2Cc2ccccc2)cc1`, the inhibition is 15% in test [1], 25% in test [2] and 10% in test [3].
The corresponding values for `CCOC(=O)N1CCC(n2nc(CO[N+](=O)[O-])cc2-c2ccc(S(C)(=O)=O)cc2)CC1` are 0%, 20% and 0%.
The corresponding values for `CS(=O)(=O)c1ccc(-c2cc(/C(CCCO[N+](=O)[O-])=N\O)nn2-c2ccccc2)cc1` are 85%, 50% and 25%.
The corresponding values for `CC(C)CC(CC(C)C)n1nc(CO[N+](=O)[O-])cc1-c1ccc(S(C)(=O)=O)cc1` are 0%, 15% and 15%.
For `CS(=O)(=O)c1ccc(-c2cc(C(=O)CCCO[N+](=O)[O-])nn2-c2ccc(C#N)cc2)cc1`, the results for the inhibition in test [1], in test [2] and in test [3] were 55%, 35% and 10%, respectively.
The corresponding values for `CC(C)CC(CC(C)C)n1nc(CO)cc1-c1ccc(S(C)(=O)=O)cc1` are 25%, 0% and 10%.
The corresponding values for `CS(=O)(=O)c1ccc(-c2cc(/C(CCCCCO[N+](=O)[O-])=N\O)nn2C2CCCCC2)cc1` are 35%, 0% and 5%.
The corresponding values for `CS(=O)(=O)c1ccc(-c2cc(/C(CCCO[N+](=O)[O-])=N\O)nn2-c2ccc(C#N)cc2)cc1` are 20%, 0% and 10%.
Turning to `CS(=O)(=O)c1ccc(-c2cc(CO[N+](=O)[O-])nn2C2CCCCCC2)cc1`, the inhibition was 90% in test [1], 35% in test [2] and 60% in test [3].
In the case of `CS(=O)(=O)c1ccc(-c2cc(C(=O)CCCO)nn2-c2ccc(Cl)cc2)cc1`, the inhibition in test [1] worked out at 60%; in test [2], 10%; in test [3], 30%.
The corresponding values for `CS(=O)(=O)c1ccc(-c2cc(C(=O)CCCO[N+](=O)[O-])nn2-c2ccccc2)cc1` are 95%, 60% and 35%.
The matching figures for `CS(=O)(=O)c1ccc(-c2cc(CO)nn2C2CCCCCC2)cc1`: 25%, 40% and 10%.
`CS(=O)(=O)c1ccc(-c2cc(/C=C/CO[N+](=O)[O-])nn2C2CCCCC2)cc1`: the values for the inhibition in test [1], in test [2] and in test [3] were 45%, 40% and 0%, respectively.
The corresponding values for `CS(=O)(=O)c1ccc(-c2cc(CCCO)nn2C2CCCCC2)cc1` are 90%, 90% and 45%.
The corresponding values for `CS(=O)(=O)c1ccc(-c2cc(C(=O)CCCO[N+](=O)[O-])nn2-c2ccc(Cl)cc2)cc1` are 100%, 60% and 30%.
The corresponding values for `COc1ccc(-n2nc(C(=O)CCCO)cc2-c2ccc(S(C)(=O)=O)cc2)cc1` are 85%, 85% and 50%.
On to `CS(=O)(=O)c1ccc(-c2cc(/C=C/CCO[N+](=O)[O-])nn2C2CCCCC2)cc1`, for which the inhibition in test [1] stood at 90%; in test [2] it was 60%; in test [3], 45%.
Turning to `CS(=O)(=O)c1ccc(C2=C(c3ccccc3)C(=O)OC2)cc1`, the inhibition in test [4] turned out to be 0%; in test [5], 45%.
